The text below walks through data of article PMC3517121 (Chembiochem : a European journal of chemical biology, 2011).

A short description of data set [1]: Molar absorption coefficient. Type of data set: physicochemical. The essentials: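 Test cross-linker concentration fixed by 1H NMR in DMSO-d6 with a known concentration of 1,2-dichloroethane, comparing the DCE methylene signal with the cross-linker α-methylene signal. The NMR solution was then diluted in DMSO or in 10 mM phosphate buffer pH 7.0, and UV-Vis spectra were recorded to calculate the molar absorption coefficient.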

For data set [2] the following is noted: cited from earlier work.
Data set [3] in a line: Solubility in water. Type of data set: physicochemical. Particulars: qualitative statement.

Read-outs that look alike come from different tables or passages of the source.

In the case of `O=C(CCl)Nc1ccc(N=Nc2ccc(-c3ccc(N=Nc4ccc(NC(=O)CCl)cc4)cc3)cc2)cc1` [BPDB, 4,4’-bis(4-(2-chloroacetamido)phenyl)diazenylbiphenyl], in data set [1] (at 400 nm in DMSO), the molar absorption coefficient is given as 60,000 M^-1cm^-1.
As for `O=C(CCl)Nc1ccc(N=Nc2ccc(NC(=O)CCl)c(S(=O)(=O)O)c2)cc1S(=O)(=O)O` [BSBCA, 3,3’-bis(sulfonato)-4,4’-bis(chloroacetamide)azobenzene], the molar absorption coefficient in data set [2] is 27,000 M^-1 cm^-1.
For `O=C(CCl)Nc1ccc(N=Nc2ccc(-c3ccc(N=Nc4ccc(NC(=O)CCl)cc4)cc3S(=O)(=O)O)c(S(=O)(=O)O)c2)cc1` [BPDBS, 4,4’-bis(4-(2-chloroacetamido)phenyl)diazenylbiphenyl-2,2’-disulfonate], the molar absorption coefficient in data set [1] (at 360 nm in sodium phosphate buffer, pH 7.0) was 45,000 M^-1cm^-1; in data set [1] (at 380 nm in DMSO), 52,000 M^-1cm^-1. Further, in data set [3], the solubility in water entry was “water-soluble”.
For `CC(=O)Nc1ccc(N=Nc2ccc(-c3ccc(N=Nc4ccc(NC(C)=O)cc4)cc3)cc2)cc1` [BPDB(r), 4,4’-bis(4-acetamidophenyl)diazenylbiphenyl], in data set [3], the solubility in water entry is reported as “not soluble in water”.
